Assay results collected from several papers.
Compare with care: the assays were run in different laboratories. pIC50: −log10 of the molar value. In brackets after ≈: the same amount, converted by molar mass.
Organism: Mycobacterium tuberculosis
Effect on: microbial growth

CCCCCCC#Cc1cncc(-c2nnc(SC[C@H]3O[C@@H](n4ccc(=O)[nH]c4=O)[C@H](O)[C@@H]3O)n2CCCN)c1  pIC50 (resazurin; ERDMAN): < 3.70
FC(F)(F)c1ccc(CCNc2cc(-c3cccs3)nc3nncn23)cc1  MIC (H37RV): 0.31 µM
Nc1c(C(=O)NCc2ccccc2)sc2nc(-c3ccccc3)ccc12  pIC50 (H37RV): 4.38
CCc1cc(=O)c2c(OCC(O)CN3CCCCC3)c3ccoc3c(OC)c2o1 (stereo not shown)  MIC (resazurin; H37RV; 21 days): 64 µg/mL
Cc1cccc(NC(=O)c2sc3nc(-c4cccs4)cc(C(F)(F)F)c3c2N)c1C  pIC50 (H37RV): < 4.00
Cc1ccc(CCNc2cc(-c3nccs3)nc3nncn23)cc1  MIC (H37RV; 5 days): 32 µM
CCc1cc(=O)c2c(OCC(O)CN3CCC(C)CC3)c3ccoc3c(OC)c2o1 (stereo not shown)  MIC (resazurin; 21 days): 32 µg/mL
O=c1c2cc(Cl)c(CF)cc2[nH]c(=S)n1Cc1cccnc1  MIC90 (H37RV): 6.72 µM (≈ 2.26 µg/mL)
Cc1cccc(NC(=O)c2sc3nc(-c4ccco4)cc(C(F)(F)F)c3c2N)c1C  pIC50 (H37RV): < 4.00
CCc1cc(=O)c2c(OCC(O)CN3CCOCC3)c3ccoc3c(OC)c2o1 (stereo not shown)  MIC (resazurin; H37RV; 21 days): 256 µg/mL
O=c1c2cc(C(F)(F)F)ncc2[nH]c(=S)n1Cc1cccnc1  MIC90 (H37RV): 45.5 µM (≈ 15.4 µg/mL)
COc1ccc(-c2cc(C(F)(F)F)c3c(N)c(C(=O)N4CC(F)(F)C4)sc3n2)cc1  pIC50 (H37RV): < 4.30
CC(=O)c1ccc(OCCc2cccc(F)c2)c(C(N)=O)c1  pIC50: 5.89
CO[C@H]1/C=C/O[C@@]2(C)Oc3c(C)c(O)c4c(O)c(c(/C=N/N5CCN(C)CC5)c(O)c4c3C2=O)NC(=O)/C(C)=C\C=C\[C@H](C)[C@H](O)[C@@H](C)[C@@H](O)[C@@H](C)[C@H](OC(C)=O)[C@@H]1C  MIC50 (H37RV): 0.06 µg/mL (≈ 0.0729 µM)
O=C(OCc1cc2[nH]c(=S)n(Cc3cncnc3)c(=O)c2cc1Cl)Oc1ccccc1  MIC90 (H37RV): 1.94 µM (≈ 0.882 µg/mL)
CC(C)(O)c1ccc(OCCc2cccc(F)c2)c(C(N)=O)c1  pIC50: 5.57
O=c1c2cc(Cl)ccc2[nH]c(=S)n1Cc1ccc(-n2cccn2)nc1  MIC90 (H37RV): > 100 µM
CCCCCCC#Cc1cncc(-c2nnc(SCc3ccc([N+](=O)[O-])o3)n2CCCN)c1  pIC50 (resazurin; ERDMAN): 4.92
COC(=O)OCc1cc2[nH]c(=S)n(Cc3cncnc3)c(=O)c2cc1Cl  MIC90 (H37RV): 1.84 µM (≈ 0.723 µg/mL)
Clc1ccc(CCNc2cc(C3CCCO3)nc3nncn23)cc1 (stereo not shown)  MIC (H37RV): 73 µM
CCCCCCC#Cc1cncc(-c2nnc(SCc3ccc([N+](=O)[O-])cc3)n2CCCN)c1  pIC50 (resazurin; ERDMAN): 4.70
O=c1c2cc(Cl)cnc2[nH]c(=S)n1Cc1cccnc1  MIC90 (H37RV): > 100 µM
COc1ccc(-c2cc(C(F)(F)F)c3c(N)c(C(=O)Nc4ccc(C)cc4C)sc3n2)cc1  pIC50 (H37RV): < 4.00
Cc1nnc2nc(-c3ccccn3)cc(NCCc3ccc(Cl)cc3)n12  MIC (H37RV): 24 µM
Nc1c(C(=O)Nc2cccnc2)sc2nc(-c3ccccc3)cc(C(F)(F)F)c12  pIC50 (H37RV): < 4.00
NC(=O)c1cc(Br)ccc1OCCc1cccc(F)c1  pIC50: 5.70
CCCCCCC#Cc1cncc(-c2nnc(SCc3cc(=O)[nH]c4ccccc34)n2C)c1  pIC50 (resazurin; ERDMAN): < 3.70
NNC(=O)c1ccncc1  MIC50: 0.1 µg/mL (≈ 0.729 µM)
c1ccc(-c2cc(NCCC34CC5CC(CC(C5)C3)C4)n3cnnc3n2)nc1  MIC (H37RV): 11 µM
NC(=O)c1cncc(Cn2c(=S)[nH]c3ccc(Cl)cc3c2=O)c1  MIC90 (H37RV): 63 µM (≈ 21.8 µg/mL)
CO[C@H]1/C=C/O[C@@]2(C)Oc3c(C)c(O)c4c(O)c(c(/C=N/N5CCN(C)CC5)c(O)c4c3C2=O)NC(=O)/C(C)=C\C=C\[C@H](C)[C@H](O)[C@@H](C)[C@@H](O)[C@@H](C)[C@H](OC(C)=O)[C@@H]1C  MIC90 (H37RA): 0.01 µM (≈ 0.00823 µg/mL)
Nc1c(C(=O)NCc2ccc(F)cc2)sc2ncccc12  pIC50 (H37RV): < 4.00
CCCCCCC#Cc1cncc(-c2nnc(SCc3ccc([N+](=O)[O-])o3)n2CCO)c1  pIC50 (resazurin; ERDMAN): 5.89
NCC[C@H](O)C(=O)N[C@@H]1C[C@H](N)[C@@H](O[C@H]2O[C@H](CN)[C@@H](O)[C@H](O)[C@H]2O)[C@H](O)[C@H]1O[C@H]1O[C@H](CO)[C@@H](O)[C@H](N)[C@H]1O  MIC50: 0.25 µg/mL (≈ 0.427 µM)
CCCCCCC#Cc1cncc(-c2nnc(SCc3cc([N+](=O)[O-])cc([N+](=O)[O-])c3)n2C2CCNCC2)c1  pIC50 (resazurin; ERDMAN): 5.59
Cc1ccc(Cn2c(=S)[nH]c3ccc(Cl)cc3c2=O)cn1  MIC90 (H37RV): > 25 µM
COc1ccc(CCNc2cc(-c3ccccn3)nc3cc(C4CC4)nn23)cc1  MIC (H37RV): 42 µM
CCCCCCC#Cc1cncc(-c2nnc(SCc3cc([N+](=O)[O-])cc([N+](=O)[O-])c3)n2CCO)c1  pIC50 (resazurin; ERDMAN): 5.85
Cc1ccc(CCNc2cc(-c3ccc(C)o3)nc3nncn23)cc1  MIC (H37RV): 0.36 µM
COc1ccc(-c2cc(C(F)(F)F)c3c(N)c(C(=O)Nc4cc(C)ccc4C)sc3n2)cc1  pIC50 (H37RV): < 4.00
CC[C@@H](CO)NCCN[C@@H](CC)CO  MIC (resazurin; H37RV; 21 days): 0.25 µg/mL
Clc1cccc(CCOc2cc(-c3ccccn3)nc3ncnn23)c1  MIC (H37RV): > 100 µM
CCCCCCC#Cc1cncc(-c2nnc(SC[C@H]3O[C@@H](n4ccc(=O)[nH]c4=O)[C@H](O)[C@@H]3O)n2C)c1  pIC50 (resazurin; ERDMAN): 4.01
